# Reference: ChEMBL document CHEMBL3244237, “Differences in antischistosomal and mutagenic properties between an isothiocyano- and an isocyanonitrodiphenylamine” (J Med Chem, 1977)
# What was measured:
# [1] = system: Schistosoma japonicum; assay: Antischistosomal activity against Schistosoma japonicum infected mouse assessed as reduction in number of worms at 50 mg/kg, po single dose; assay type: functional
# [2] = system: Schistosoma japonicum; assay: Antischistosomal activity against Schistosoma japonicum infected mouse assessed as reduction in number of worms at 125 mg/kg, po single dose; assay type: functional
# [3] = system: Schistosoma japonicum; assay: Antischistosomal activity against Schistosoma japonicum infected mouse assessed as reduction in number of worms at 250 mg/kg, po single dose; assay type: functional
# [4] = system: Schistosoma japonicum; assay: Antischistosomal activity against Schistosoma japonicum infected mouse assessed as reduction in number of worms at 500 mg/kg, po single dose; assay type: functional
# [5] = system: Schistosoma japonicum; assay: Antischistosomal activity against Schistosoma japonicum infected mouse assessed as mouse with parasital cures at 50 mg/kg, po single dose; assay type: functional
# [6] = system: Schistosoma japonicum; assay: Antischistosomal activity against Schistosoma japonicum infected mouse assessed as mouse with parasital cures at 125 mg/kg, po single dose; assay type: functional
# [7] = system: Schistosoma japonicum; assay: Antischistosomal activity against Schistosoma japonicum infected mouse assessed as mouse with parasital cures at 250 mg/kg, po single dose; assay type: functional
# [8] = system: Schistosoma japonicum; assay: Antischistosomal activity against Schistosoma japonicum infected mouse assessed as mouse with parasital cures at 500 mg/kg, po single dose; assay type: functional
# [9] = system: Salmonella typhimurium; assay: Mutagenic activity in Salmonella typhimurium TA-100 at 17 nmol/plate by Ames test; assay type: toxicity, organism-based; settings: salmonella enterica subsp. enterica serovar typhimurium
# Method in brief: (§1)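 Ames plate-incorporation assay in Salmonella typhimurium TA-98 or TA-100 without rat liver S9. Compound was dissolved in Me2SO, with final Me2SO held at 0.1 mL per 15 mL medium on every plate, controls included. The top level tested was near that giving 10% growth inhibition. Read-out was revertant count in excess of solvent controls.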
# [10] = system: Salmonella typhimurium; assay: Mutagenic activity in Salmonella typhimurium TA-100 at 60 nmol/plate by Ames test; assay type: toxicity, organism-based; settings: salmonella enterica subsp. enterica serovar typhimurium; method in brief: as §1
# [11] = system: Salmonella typhimurium; assay: Mutagenic activity in Salmonella typhimurium TA-100 at 17 nmol/plate by Ames test in presence of rat liver microsomes S9 fraction; assay type: toxicity, organism-based; settings: salmonella enterica subsp. enterica serovar typhimurium
# Method in brief: as §1, with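 “with” for “without”, “microsomal S9 fraction.” for “S9.”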
# [12] = system: Salmonella typhimurium; assay: Mutagenic activity in Salmonella typhimurium TA-100 at 60 nmol/plate by Ames test in presence of rat liver microsomes S9 fraction; assay type: toxicity, organism-based; settings: salmonella enterica subsp. enterica serovar typhimurium
# Method in brief: as §1, with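 “with” for “without”, “microsomal S9 fraction.” for “S9.”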
# [13] = system: Salmonella typhimurium; assay: Mutagenic activity in Salmonella typhimurium TA-98 at 17 nmol/plate by Ames test; assay type: toxicity, organism-based; settings: salmonella enterica subsp. enterica serovar typhimurium; method in brief: as §1
# [14] = system: Salmonella typhimurium; assay: Mutagenic activity in Salmonella typhimurium TA-98 at 60 nmol/plate by Ames test; assay type: toxicity, organism-based; settings: salmonella enterica subsp. enterica serovar typhimurium; method in brief: as §1
# [15] = system: Salmonella typhimurium; assay: Mutagenic activity in Salmonella typhimurium TA-98 at 17 nmol/plate by Ames test in presence of rat liver microsomes S9 fraction; assay type: toxicity, organism-based; settings: salmonella enterica subsp. enterica serovar typhimurium
# Method in brief: as §1, with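 “with” for “without”, “microsomal S9 fraction.” for “S9.”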
# [16] = system: Salmonella typhimurium; assay: Mutagenic activity in Salmonella typhimurium TA-98 at 60 nmol/plate by Ames test in presence of rat liver microsomes S9 fraction; assay type: toxicity, organism-based; settings: salmonella enterica subsp. enterica serovar typhimurium
# Method in brief: as §1, with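 “with” for “without”, “microsomal S9 fraction.” for “S9.”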
# [17] = system: Schistosoma japonicum; assay: Antischistosomal activity against Schistosoma japonicum infected mouse assessed as reduction in number of worms at 5 mg/kg, po single dose; assay type: functional
# [18] = system: Schistosoma japonicum; assay: Antischistosomal activity against Schistosoma japonicum infected mouse assessed as reduction in number of worms at 7 mg/kg, po single dose; assay type: functional
# [19] = system: Schistosoma japonicum; assay: Antischistosomal activity against Schistosoma japonicum infected mouse assessed as reduction in number of worms at 10 mg/kg, po single dose; assay type: functional
# [20] = system: Schistosoma japonicum; assay: Antischistosomal activity against Schistosoma japonicum infected mouse assessed as reduction in number of worms at 20 mg/kg, po single dose; assay type: functional
# [21] = system: Schistosoma japonicum; assay: Antischistosomal activity against Schistosoma japonicum infected mouse assessed as mouse with parasital cures at 5 mg/kg, po single dose; assay type: functional
# [22] = system: Schistosoma japonicum; assay: Antischistosomal activity against Schistosoma japonicum infected mouse assessed as mouse with parasital cures at 7 mg/kg, po single dose; assay type: functional
# [23] = system: Schistosoma japonicum; assay: Antischistosomal activity against Schistosoma japonicum infected mouse assessed as mouse with parasital cures at 10 mg/kg, po single dose; assay type: functional
# [24] = system: Schistosoma japonicum; assay: Antischistosomal activity against Schistosoma japonicum infected mouse assessed as mouse with parasital cures at 20 mg/kg, po single dose; assay type: functional
# [25] = system: Salmonella typhimurium; assay: Mutagenic activity in Salmonella typhimurium TA-100 at 5 nmol/plate by Ames test; assay type: toxicity, organism-based; settings: salmonella enterica subsp. enterica serovar typhimurium
# [26] = system: Salmonella typhimurium; assay: Mutagenic activity in Salmonella typhimurium TA-100 at 16 nmol/plate by Ames test; assay type: toxicity, organism-based; settings: salmonella enterica subsp. enterica serovar typhimurium
# [27] = system: Salmonella typhimurium; assay: Mutagenic activity in Salmonella typhimurium TA-100 at 53 nmol/plate by Ames test; assay type: toxicity, organism-based; settings: salmonella enterica subsp. enterica serovar typhimurium
# [28] = system: Salmonella typhimurium; assay: Mutagenic activity in Salmonella typhimurium TA-100 at 158 nmol/plate by Ames test; assay type: toxicity, organism-based; settings: salmonella enterica subsp. enterica serovar typhimurium
# [29] = system: Salmonella typhimurium; assay: Mutagenic activity in Salmonella typhimurium TA-100 at 5 nmol/plate by Ames test in presence of rat liver microsomes S9 fraction; assay type: toxicity, organism-based; settings: salmonella enterica subsp. enterica serovar typhimurium
# [30] = system: Salmonella typhimurium; assay: Mutagenic activity in Salmonella typhimurium TA-100 at 16 nmol/plate by Ames test in presence of rat liver microsomes S9 fraction; assay type: toxicity, organism-based; settings: salmonella enterica subsp. enterica serovar typhimurium
# [31] = system: Salmonella typhimurium; assay: Mutagenic activity in Salmonella typhimurium TA-100 at 53 nmol/plate by Ames test in presence of rat liver microsomes S9 fraction; assay type: toxicity, organism-based; settings: salmonella enterica subsp. enterica serovar typhimurium
# [32] = system: Salmonella typhimurium; assay: Mutagenic activity in Salmonella typhimurium TA-100 at 158 nmol/plate by Ames test in presence of rat liver microsomes S9 fraction; assay type: toxicity, organism-based; settings: salmonella enterica subsp. enterica serovar typhimurium
# [33] = system: Salmonella typhimurium; assay: Mutagenic activity in Salmonella typhimurium TA-98 at 5 nmol/plate by Ames test; assay type: toxicity, organism-based; settings: salmonella enterica subsp. enterica serovar typhimurium
# [34] = system: Salmonella typhimurium; assay: Mutagenic activity in Salmonella typhimurium TA-98 at 16 nmol/plate by Ames test; assay type: toxicity, organism-based; settings: salmonella enterica subsp. enterica serovar typhimurium
# [35] = system: Salmonella typhimurium; assay: Mutagenic activity in Salmonella typhimurium TA-98 at 53 nmol/plate by Ames test; assay type: toxicity, organism-based; settings: salmonella enterica subsp. enterica serovar typhimurium
# [36] = system: Salmonella typhimurium; assay: Mutagenic activity in Salmonella typhimurium TA-98 at 158 nmol/plate by Ames test; assay type: toxicity, organism-based; settings: salmonella enterica subsp. enterica serovar typhimurium
# [37] = system: Salmonella typhimurium; assay: Mutagenic activity in Salmonella typhimurium TA-98 at 5 nmol/plate by Ames test in presence of rat liver microsomes S9 fraction; assay type: toxicity, organism-based; settings: salmonella enterica subsp. enterica serovar typhimurium
# [38] = system: Salmonella typhimurium; assay: Mutagenic activity in Salmonella typhimurium TA-98 at 16 nmol/plate by Ames test in presence of rat liver microsomes S9 fraction; assay type: toxicity, organism-based; settings: salmonella enterica subsp. enterica serovar typhimurium
# [39] = system: Salmonella typhimurium; assay: Mutagenic activity in Salmonella typhimurium TA-98 at 53 nmol/plate by Ames test in presence of rat liver microsomes S9 fraction; assay type: toxicity, organism-based; settings: salmonella enterica subsp. enterica serovar typhimurium
# [40] = system: Salmonella typhimurium; assay: Mutagenic activity in Salmonella typhimurium TA-98 at 158 nmol/plate by Ames test in presence of rat liver microsomes S9 fraction; assay type: toxicity, organism-based; settings: salmonella enterica subsp. enterica serovar typhimurium
smiles,measurement,setting,value
O=C=Nc1ccc(Nc2ccc([N+](=O)[O-])cc2)cc1,inhibition in vivo at 50 mg/kg,[1],0%
same,inhibition in vivo at 125 mg/kg,[2],0%
same,inhibition in vivo at 250 mg/kg,[3],0%
same,inhibition in vivo at 500 mg/kg,[4],0%
same,Activity,[5],0%
same,Activity,[6],0%
same,Activity,[7],0%
same,Activity,[8],0%
same,Activity,[9],Toxic
same,Activity,[10],Toxic
same,Activity,[11],Toxic
same,Activity,[12],Toxic
same,Activity,[13],Toxic
same,Activity,[14],Toxic
same,Activity,[15],Toxic
same,Activity,[16],Toxic
O=[N+]([O-])c1ccc(Nc2ccc(N=C=S)cc2)cc1 [AMOSCANATE],inhibition in vivo at 5 mg/kg,[17],68%
same,inhibition in vivo at 7 mg/kg,[18],82%
same,inhibition in vivo at 10 mg/kg,[19],99%
same,inhibition in vivo at 20 mg/kg,[20],100%
same,Activity,[21],14%
same,Activity,[22],25%
same,Activity,[23],92%
same,Activity,[24],100%
same,Activity,[25],Non-toxic
same,Activity,[26],Non-toxic
same,Activity,[27],Non-toxic
same,Activity,[28],Non-toxic
same,Activity,[29],Non-toxic
same,Activity,[30],Non-toxic
same,Activity,[31],Non-toxic
same,Activity,[32],Non-toxic
same,Activity,[33],Non-toxic
same,Activity,[34],Non-toxic
same,Activity,[35],Non-toxic
same,Activity,[36],Non-toxic
same,Activity,[37],Non-toxic
same,Activity,[38],Non-toxic
same,Activity,[39],Non-toxic
same,Activity,[40],Non-toxic
